Bioassay records from PubChem BioAssay.
14-3-3 Bad inh – disrupts binding of bovine 14-3-3 zeta to phospho-Bad peptide; P63103; TR-FRET 14-3-3zeta/Dy647-pBad peptide displacement, 1 h; inhibition, % at 21.7 µM; 220,000 tested, 0.71% active;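 active = inhibition above about 70%, limit read from the data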
Hck Nef HTS – blocks Nef-activated human Hck kinase. P08631. Recombinant Hck-YEEI plus Nef, Z-Lyte FRET kinase assay. inhibition, % at 20 µM. 220,000 tested, 0.68% active. AID 463187;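 active = Hck-Nef kinase inhibition above about 50%, limit read from the data; inactive = inhibition below that limit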
Target sequence (P08631 whole entry, looked up): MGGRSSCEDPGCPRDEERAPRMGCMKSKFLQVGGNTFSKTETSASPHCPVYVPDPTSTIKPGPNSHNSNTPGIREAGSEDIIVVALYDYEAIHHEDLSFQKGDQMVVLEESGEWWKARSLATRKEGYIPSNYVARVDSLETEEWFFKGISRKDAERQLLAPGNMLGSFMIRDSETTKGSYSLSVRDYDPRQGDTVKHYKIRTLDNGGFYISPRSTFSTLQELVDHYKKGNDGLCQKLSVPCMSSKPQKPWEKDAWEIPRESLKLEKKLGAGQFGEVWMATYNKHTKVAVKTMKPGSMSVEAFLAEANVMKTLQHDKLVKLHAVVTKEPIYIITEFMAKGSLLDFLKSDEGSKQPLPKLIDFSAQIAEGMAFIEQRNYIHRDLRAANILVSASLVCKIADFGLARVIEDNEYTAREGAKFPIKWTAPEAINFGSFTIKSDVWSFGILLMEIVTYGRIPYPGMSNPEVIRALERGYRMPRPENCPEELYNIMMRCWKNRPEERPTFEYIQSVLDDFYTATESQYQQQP
Mcl1-Noxa inh – Mcl-1/Noxa interaction inhibition; TR-FRET Mcl-1/Noxa peptide binding, 2 h; 220,000 tested, 1.5% active; inhibition, % at 21.7 µM; AID 1022; Q07820;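 active = compounds that cut the protein-peptide binding signal by more than 50% relative to plate controls in a single-dose test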;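 also: His-tagged Mcl-1 with rhodamine Noxa BH3 peptide and terbium anti-His antibody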
Mcl1 Bid PPI – Mcl-1/Bid interaction inhibition; AID 1021; 220,000 tested, 0.97% active; TR-FRET Mcl-1/Bid-Dy647 peptide binding, 1536-well; inhibition, % at 21.7 µM;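 active = compounds that cut the binding signal by more than half at the single screening dose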;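 also: His-tagged Mcl-1 with europium anti-His antibody binding Bid BH3 peptide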
Biofilm kill mix – mixture kills Candida albicans biofilm cells; C. albicans biofilm persisters + clotrimazole, fluorescence viability; primary screen in compound mixtures of four per well; inhibition, % at 7.6 µM; 120,000 tested, 0.02% active;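 active = inhibition above 30.3% in the primary screen of four-compound pools, then above 30% when the compound was retested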;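 also: compounds exposed to preformed 24 h biofilms for 48 h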
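Assay system: C. albicans biofilms / Medium: RPMI/MOPS medium, pH 7.0 / Schedule: biofilm formation 24 h, compound exposure 48 h, 37 °C / Measured by: Alamar Blue fluorescence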
Bim-Mcl-1 – human Bim-Mcl-1 interaction inhibition. Q07820. Bead-based flow cytometry, Bim peptide-Mcl-1 binding. inhibition, % at 10 µM. 190,000 tested, 0.1% active. AID 1009; in the data active = inhibition above about 40%
Of the large screens only hits and unclear results are named; the others gave an inactive call; [ ] = dose if it differs, or a comment. Rows were chosen to be rich in hits. Some 3.2% of all compounds tested hit in one or more screens of this group.

COc1cc2cccc(OC)c(=O)c2c(O)c1OC	none
COc1cc(-c2nc3ccc4ccccc4c3c3c2CCC3)cc(OC)c1OC	14-3-3 Bad inh 71 (no result: Biofilm kill mix)
CCc1cc2c(=O)c(-c3nc4ccccc4n3C)c(COCC(=O)O)oc2cc1O	none (no result: Biofilm kill mix)
O=C(CNCC1CCCCC1)Nc1ccccc1N1CCCCC1	14-3-3 Bad inh 80.4 (no result: Biofilm kill mix)
O=S1(=O)CCN(Cc2ccc(Cl)c(C(F)(F)F)c2)CC1	none
O=C(Nc1ccccc1N1CCOCC1)c1cccs1	Bim-Mcl-1 82.0
Cc1ccc(C(=O)NNC(=O)CCC(=O)Nc2cc(C)on2)cc1	Mcl1 Bid PPI 86
CC1CN(C2CCN(C(=O)COc3ccc(Cl)cc3)CC2)CC(C)O1 (stereo not drawn)	Mcl1 Bid PPI 57 (no result: Biofilm kill mix)
Nc1ncnc(Oc2cccc(C(F)(F)F)c2)c1[N+](=O)[O-]	none
COc1ccc(C(=O)NC(C(=O)NCCc2ccc3c(c2)OCCO3)C(C)C)cc1 (stereo not drawn)	none
O=C(COC(=O)c1cccc(Cl)c1)NCCN1C(=O)CSC1=O	none
Cn1c(=O)c2nc3ccccc3nc2n(C)c1=O	none
Cc1ccc(NC(=O)C(=O)NCc2ccc(/C=C(/C#N)C(=O)NCc3cccnc3)o2)cc1	none (no result: Biofilm kill mix)
C#CCOCCOCCOCCNc1nc(N2CCN(C(=O)[C@H](CCC(=O)O)n3cc(C(N)CC(C)C)nn3)CC2)nc(N2CCN(C(=O)[C@H](Cc3ccc(O)cc3)n3cc(C(N)CC(C)C)nn3)CC2)n1 (stereo partly drawn)	Mcl1 Bid PPI 59.0
ClCC1CN(Cc2ccccc2Cl)CCO1 (stereo not drawn)	none
O=C1NC(=S)S/C1=C\c1ccc(SCc2ccco2)o1	Hck Nef HTS 84.9, Mcl1-Noxa inh 98.3, Mcl1 Bid PPI 62.0
CCCCCSc1nnc(N)s1	none (no result: Bim-Mcl-1)
O=C(O)Cc1sc(Nc2ccc(F)cc2)nc1-c1cccs1	Mcl1-Noxa inh 53.1
COc1c(Cl)cc(C(=O)NN)cc1Cl	none
Nc1ccccc1CNc1nc(NCCO)nc2c1ncn2CCN1CCOCC1	none (no result: Bim-Mcl-1)
CCCC(C(=O)O)N1C(=O)/C(=C/c2cccn2C)SC1=S (stereo not drawn)	Mcl1-Noxa inh 52.0
C=CCc1ccccc1OCC(O)CNC (stereo not drawn)	none (no result: Biofilm kill mix)
O=C1CSC(c2ccncc2)N1Cc1ccccc1 (stereo not drawn)	Mcl1 Bid PPI 92.8
O=C(/C=C/c1ccc(Br)cc1)c1ccc(NC(=O)c2ccco2)cc1	14-3-3 Bad inh 77[fluorescence artefact?]
COc1ccccc1-n1cnnc1SCC(=O)NCC1CCCO1 (stereo not drawn)	none
O=C(CCCN1C(=O)c2cccc3cccc(c23)C1=O)N1CCN(c2ccccc2O)CC1	Mcl1-Noxa inh 55.1
O=C(NCc1ccco1)c1ccc2c(=O)n(Cc3ccco3)c(SCC(=O)N3CCCC3)nc2c1	Mcl1-Noxa inh 54.0 (no result: Biofilm kill mix)
COCCCN=C1NN=C(c2cc(C)n(Cc3ccco3)c2C)CS1	none
CCN1CCCc2cc(CN(CCN3CCOCC3)C(=S)Nc3ccc(C)cc3)ccc21	Mcl1-Noxa inh 69.0
CCCCn1c(SCC(=O)NCc2ccco2)nc2ccccc2c1=O	none (no result: Biofilm kill mix)
CCC(C)/C=C/C1=CC2=C(Cl)C(=O)C3(C)OC(=O)C(C(=O)C(C)C(C)O)C3C2=CO1 (stereo not drawn)	none
O=S(=O)(NCc1ccccn1)c1ccccc1	none (no result: Biofilm kill mix)
COC(=O)c1[nH]c2ccc(Cl)cc2c1NC(=O)C1CC1	none (no result: Biofilm kill mix)
CCOC(=O)C1(Cc2cccc(OC)c2)CCN(Cc2cc(OC)ccc2OC)CC1	14-3-3 Bad inh 80
O=C(N1CCOCC1)N1CCC(c2nc(-c3ccc(S(=O)(=O)N4CCOCC4)cc3)no2)CC1	14-3-3 Bad inh 73.4 (no result: Biofilm kill mix)
Oc1ccc(N2CCN(c3ncnc4sc(-c5ccccc5)cc34)CC2)cc1	Mcl1-Noxa inh 87.2
CC(C)(C)C(=O)Nc1ccccc1C(=O)OCC(=O)c1ccc2c(c1)OCCO2	none
CN(C)/C=C/C(=O)c1cc(F)cc(C(F)(F)F)c1	none
O=C(N/N=C1/C(=O)c2cccc3cccc1c23)c1ccc(Cl)cc1	14-3-3 Bad inh 84.7[fluorescence artefact?], Mcl1 Bid PPI 87.7 (no result: Biofilm kill mix)
Cc1ccc2[nH]c(=O)c(CN(CCCN(C)C)C(=O)Nc3ccc(F)cc3)cc2c1	none
CC(C)NC(=O)C1CCN(C2CCN(Cc3ccc4cccc(F)c4n3)CC2)CC1	none
CN(C(=O)CC1C(=O)NCCN1CC1CCCCC1)C1CCOCC1 (stereo not drawn)	none (no result: Bim-Mcl-1)
O=S(=O)(Nc1cccnc1)c1cccc(Cl)c1	none (no result: Biofilm kill mix)
CCCn1nc([N+](=O)[O-])c(C(C#N)c2nc3ccccc3o2)c(Cl)c1=O (stereo not drawn)	Mcl1-Noxa inh 59.9
C=CCOc1c(OC)cc(/C=N/Nc2cccc(C(=O)O)c2)c(Br)c1Br	Mcl1-Noxa inh 87.8, Mcl1 Bid PPI 77.9
Cc1c(S(=O)(=O)c2ccccn2)c(N)n(Cc2cccc(Cl)c2)c1C	none (no result: Bim-Mcl-1)
CCc1nn2c(=O)cc(COc3ccc(/C=C4\C(=N)N5N=C(C)SC5=NC4=O)cc3)nc2s1	Hck Nef HTS 75.3, Mcl1-Noxa inh 77.3
COC(=O)c1cccc(NC(=S)Nc2cccc(Cl)c2Cl)c1	Mcl1 Bid PPI 97.8
CCOC(=O)c1cc(-c2ccccc2)n(CC(=O)N2CCCC2)c1C	Mcl1 Bid PPI 93.7 (no result: Biofilm kill mix)
Cc1cccc(-n2cc(-c3ccccc3)c3c(N4CCOCC4)ncnc32)c1	none
O=C(CN1CCN(S(=O)(=O)c2ccccc2[N+](=O)[O-])CC1)NC(=O)NCc1ccco1	none
Cc1ccc(S(=O)(=O)NCC2CCCO2)cc1[N+](=O)[O-] (stereo not drawn)	none
CNC(=S)Nc1ccc(C)c(NC(=S)NC)c1	Mcl1-Noxa inh 58.1
N#C/C(=C/c1ccc(-c2ccc(S(N)(=O)=O)cc2)o1)C(=O)Nc1ccccc1	none
CCN(CC)S(=O)(=O)c1ccc(N=Nc2c(C)[nH]n(C(N)=S)c2=O)cc1	none
O=C(COC(=O)c1ccc(Cl)cc1O)NCCN1C(=O)CSC1=O	14-3-3 Bad inh 96.9 (no result: Bim-Mcl-1)
Cc1ccc(Cn2c(SCC(=O)N/N=C/c3ccc(C)o3)nc3ccccc32)cc1	Mcl1 Bid PPI 52.2 (no result: Biofilm kill mix)
Cc1ccc(O)c(NC2=C(Cl)C(=O)N(Cc3ccccc3)C2=O)c1	Mcl1-Noxa inh 87.7, Mcl1 Bid PPI 56.2
Cc1ccc2cc(/C=N/NC(=O)c3ccccc3[N+](=O)[O-])c(Cl)nc2c1	none
COc1ccc(NC(=S)N2CCCC2c2ccc(OC)c(OC)c2)cc1 (stereo not drawn)	none
Cc1ccc(S(=O)(=O)NC2=C(N3CCN(c4ccccc4F)CC3)C(=O)c3ccccc3C2=O)cc1	none (no result: Mcl1-Noxa inh, Biofilm kill mix)
CC1Cc2ccccc2N1C(=O)CSCC(=O)O (stereo not drawn)	none (no result: Biofilm kill mix)
Cc1ccc(-c2cc(Cc3ccc(N(C)C)cc3)c(=O)[nH]n2)cc1	none (no result: Bim-Mcl-1)
O=C(COC(=O)c1ccc2c(c1)C(=O)N(Cc1ccncc1)C2=O)Nc1ccccc1[N+](=O)[O-]	Mcl1-Noxa inh 83.1
